Data set [1] relates to MCF7. As to the kind of experiment: Inhibition of mammosphere formation in human MCF7 cells assessed as ratio of C-Myc to beta actin level at 5 uM by Western blot analysis (Rvb= 1). It counts as functional. The method in brief:
(§1)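 Post-treatment cell lysates were probed by Western blot for CSC markers, with β-actin as the loading control. Band densitometry was normalized to DMSO-treated samples.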

The subject of data set [2] is MDA-MB-231. As to the kind of experiment: Cytotoxicity against human MDA-MB-231 cells assessed as reduction in cell viability at 5 uM by MTT assay. It counts as functional.
Data set [3] deals with MCF-10A. As to the kind of experiment: Induction of apoptosis in human MCF10A cells assessed as ratio of cleaved caspase-3 to beta-actin level at 5 uM by western blot analysis (reference value: 1). It counts as cell-based.
For data set [4], the system named is MCF7. As to the kind of experiment: Induction of apoptosis in human MCF7 cells assessed as ratio of cleaved caspase-8 to beta-actin level at 5 uM by western blot analysis (reference value: 1). It counts as functional.
Data set [5] relates to MCF-10A. As to the kind of experiment: Induction of apoptosis in human MCF10A cells assessed as ratio of cleaved caspase-9 to beta-actin level at 5 uM by western blot analysis (reference value: 1). It counts as cell-based.
For data set [6], the system named is BT-549. As to the kind of experiment: Induction of apoptosis in nuclear fractions of human BT549 cells assessed as ratio of cleaved PARP to beta-actin level at 5 uM by western blot analysis (reference value: 1). It counts as functional.
For data set [7], the system named is MCF7. As to the kind of experiment: Down regulation of Nanog expression in human MCF7 cells at 5 uM by Western blot analysis. It counts as functional. The method in brief: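 MCF-7 cells were treated and lysates probed by Western blot for CSC-related markers, with β-actin as loading control. Band densitometry was normalized to DMSO-treated samples.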
For data set [8], the system named is MDA-MB-231. As to the kind of experiment: Inhibition of mammosphere formation in human MDA-MB-231 cells assessed as ratio of C-Myc to beta actin level at 5 uM by Western blot analysis (Rvb= 1). It counts as functional. The method in brief:
as §1

Data set [9] has as its system MDA-MB-231. As to the kind of experiment: Inhibition of mammosphere formation in human MDA-MB-231 cells assessed as ratio of KLF4 to beta actin level at 5 uM by Western blot analysis (Rvb= 1). It counts as functional. The method in brief:
as §1

Data set [10] relates to MDA-MB-231. As to the kind of experiment: Effect on epithelial-mesenchymal transition in human MDA-MB-231 cells assessed as ratio of E-cadherin to beta-actin level at 5 uM by Western blot analysis (reference value: 1). It counts as functional.
The subject of data set [11] is MDA-MB-231. As to the kind of experiment: Effect on epithelial-mesenchymal transition in human MDA-MB-231 cells assessed as ratio of slug to beta-actin level at 5 uM by Western blot analysis (reference value: 1). It counts as functional.
For data set [12], the system named is MDA-MB-231. As to the kind of experiment: Induction of apoptosis in nuclear fractions of human MDA-MB-231 cells assessed as ratio of PARP to beta-actin level at 5 uM by western blot analysis (reference value: 1). It counts as functional.
Data set [13] has as its system BT-549. As to the kind of experiment: Effect on beta-catenin translocation in cytosolic fraction of human BT549 cells assessed as ratio of beta-catenin to beta-actin level at 5 uM by Western blot analysis (reference value: 1). It counts as functional.

SMILES strings stand for the structures.

For the compound `C=C(c1ccc(C(=O)NCCN2CCCC2)cc1)c1cc2c(cc1C)C(C)(C)CCC2(C)C`, the Ratio in the data set with MCF7 [1] is given as 0.8; with MCF-10A [3], 1; with MCF7 [4], 1; with MCF-10A [5] it was 1; with BT-549 [6], 2.5; with MDA-MB-231 [8], 1.1. For the same compound, the Ratio worked out at 0.5 with MDA-MB-231 [9]; 6.2 with MDA-MB-231 [10]; 1 with MDA-MB-231 [11]; 0.9 in the data set with MDA-MB-231 [12]; 2.4 in the data set with BT-549 [13]. In addition, the Activity is on record as 60% with MDA-MB-231 [2] and 20% with MCF7 [7].

The values are drawn from ChEMBL document CHEMBL4184106, “Discovering alkylamide derivatives of bexarotene as new therapeutic agents against triple-negative breast cancer” (Bioorg Med Chem Lett, 2018).
